Test results from ChEMBL document CHEMBL2331331 (J Med Chem, 2013).
Active and inactive are the calls of the source. No cut-off for these calls is given here.

Legend:
MDA-MB-468 = assay: Cytotoxicity against human MDA-MB-468 cells assessed as growth inhibition after 72 hrs by MTT assay; conditions: MDA-MB-468, 72 h
[1] = Oral bioavailability in Sprague-Dawley rat at 10 mg/kg/day; assay type: ADME, organism-based; conditions: in vivo
In short: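 Sprague-Dawley rats, five per group, were dosed orally at 10 mg/kg. Plasma was sampled through jugular vein cannulation. Drug levels were measured by liquid–liquid extraction followed by LC–MS.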

LoVo = assay: Cytotoxicity against human LoVo cells assessed as growth inhibition after 72 hrs by MTT assay
[2] = target: Platelet-derived growth factor receptor alpha (Homo sapiens, UniProt P16234); assay: Inhibition of PDGFRalpha (unknown origin)
[3] = target: Vascular endothelial growth factor receptor 2 (Danio rerio) (UniProt Q5GIT4); assay: (§1) Inhibition of VEGFR2 in transgenic zebrafish embryo assessed as inhibition of intersegmental vessels formation measured 33 hrs post fertilization by fluorescence microscopic analysis
Sequence of Vascular endothelial growth factor receptor 2 (Danio rerio) (Q5GIT4 whole entry): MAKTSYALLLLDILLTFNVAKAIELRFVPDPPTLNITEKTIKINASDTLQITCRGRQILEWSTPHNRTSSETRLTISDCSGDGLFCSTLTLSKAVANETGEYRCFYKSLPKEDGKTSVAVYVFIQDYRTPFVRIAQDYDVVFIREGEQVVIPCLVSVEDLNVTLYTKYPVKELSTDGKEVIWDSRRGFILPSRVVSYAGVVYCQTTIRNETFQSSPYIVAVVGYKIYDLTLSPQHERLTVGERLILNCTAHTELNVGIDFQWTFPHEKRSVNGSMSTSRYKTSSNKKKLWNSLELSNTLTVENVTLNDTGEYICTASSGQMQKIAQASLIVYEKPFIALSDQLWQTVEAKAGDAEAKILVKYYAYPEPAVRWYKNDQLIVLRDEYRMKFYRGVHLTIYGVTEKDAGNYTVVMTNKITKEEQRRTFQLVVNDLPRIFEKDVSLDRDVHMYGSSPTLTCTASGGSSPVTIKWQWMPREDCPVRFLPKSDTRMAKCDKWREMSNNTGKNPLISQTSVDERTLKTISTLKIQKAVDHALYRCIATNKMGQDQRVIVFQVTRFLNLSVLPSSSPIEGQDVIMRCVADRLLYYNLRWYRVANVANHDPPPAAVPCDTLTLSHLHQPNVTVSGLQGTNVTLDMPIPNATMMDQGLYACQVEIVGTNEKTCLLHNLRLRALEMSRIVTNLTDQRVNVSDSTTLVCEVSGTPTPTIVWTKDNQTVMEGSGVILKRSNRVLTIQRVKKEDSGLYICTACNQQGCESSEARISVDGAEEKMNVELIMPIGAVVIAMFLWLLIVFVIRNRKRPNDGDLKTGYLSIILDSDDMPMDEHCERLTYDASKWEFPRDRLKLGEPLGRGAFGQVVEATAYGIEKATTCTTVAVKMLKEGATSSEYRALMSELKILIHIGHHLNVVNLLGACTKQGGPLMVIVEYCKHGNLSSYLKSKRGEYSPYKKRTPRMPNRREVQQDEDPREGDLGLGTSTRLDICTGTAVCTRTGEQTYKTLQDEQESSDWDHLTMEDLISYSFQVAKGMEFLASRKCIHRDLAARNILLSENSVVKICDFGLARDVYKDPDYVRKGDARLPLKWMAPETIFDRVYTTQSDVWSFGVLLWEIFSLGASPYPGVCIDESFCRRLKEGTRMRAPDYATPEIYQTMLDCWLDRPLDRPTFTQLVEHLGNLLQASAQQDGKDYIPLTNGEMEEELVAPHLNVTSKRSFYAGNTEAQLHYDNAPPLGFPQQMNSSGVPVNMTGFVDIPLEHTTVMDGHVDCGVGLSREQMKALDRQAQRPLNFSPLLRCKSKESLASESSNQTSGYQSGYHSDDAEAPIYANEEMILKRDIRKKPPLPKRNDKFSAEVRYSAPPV
In short: (§2)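 FLK-1:EGFP transgenic zebrafish embryos, 10 per well, exposed at 28.5 °C from 15 to 31 hpf to compound in fish water at 1.25, 2.5 or 5 μM (diluted from a 10 mmol/L DMSO stock); 0.3% DMSO as vehicle control. Embryos were imaged at 33 hpf, and ISVs above the yolk extension were scored for length. n = 11, mean ± SD, ANOVA.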

[4] = target: Vascular endothelial growth factor receptor 2 (Danio rerio, UniProt Q5GIT4); assay: as §1; in short: as §2
Sequence of Vascular endothelial growth factor receptor 2 (Q5GIT4 whole entry): as above

MV4-11 [5] = assay: Antitumor activity against human MV4-11 cells xenografted in mouse at 5 mg/kg/day, po after 18 days; assay type: functional, organism-based
In short: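 MV4-11 sc xenograft mice dosed daily by mouth once tumors reached about 400 mm³, three mice per group; tumor volume followed.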

[6] = target: Calcium/calmodulin-dependent protein kinase type IV (Homo sapiens, UniProt Q16566); assay: Inhibition of CAMK4 (unknown origin)
Sequence of Calcium/calmodulin-dependent protein kinase type IV (Q16566 whole entry): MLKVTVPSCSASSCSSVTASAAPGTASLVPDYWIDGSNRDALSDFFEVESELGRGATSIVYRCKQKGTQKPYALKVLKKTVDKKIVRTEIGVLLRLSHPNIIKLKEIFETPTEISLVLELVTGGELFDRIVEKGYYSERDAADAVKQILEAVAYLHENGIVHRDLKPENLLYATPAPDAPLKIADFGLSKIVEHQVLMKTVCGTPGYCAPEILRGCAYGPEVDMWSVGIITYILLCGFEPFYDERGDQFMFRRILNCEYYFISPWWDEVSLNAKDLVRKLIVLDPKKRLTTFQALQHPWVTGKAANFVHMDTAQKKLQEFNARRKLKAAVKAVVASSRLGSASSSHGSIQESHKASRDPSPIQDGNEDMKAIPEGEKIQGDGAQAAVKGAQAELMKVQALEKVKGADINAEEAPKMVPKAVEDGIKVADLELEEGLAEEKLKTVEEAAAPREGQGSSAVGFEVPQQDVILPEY

DU-145 = assay: Cytotoxicity against human DU145 cells assessed as growth inhibition after 72 hrs by MTT assay; conditions: DU-145, 72 h
[7] = target: Vascular endothelial growth factor receptor 2 (Danio rerio) (UniProt Q5GIT4); assay: Inhibition of VEGFR2 in transgenic zebrafish embryo assessed as inhibition of intersegmental vessels formation at 5 uM measured 33 hrs post fertilization by fluorescence microscopic analysis; in short: as §2
[8] = target: Serine/threonine-protein kinase PAK 1 (Homo sapiens, UniProt Q13153); assay: Inhibition of PAK1 (unknown origin)
K562 = assay: Cytotoxicity against human K562 cells assessed as growth inhibition after 72 hrs by MTT assay; conditions: K562, 72 h
MV4-11 [9] = assay: Antitumor activity against FLT3-ITD-positive human MV4-11 cells xenografted in NOD-SCID mouse assessed as tumor growth inhibition at 3 mg/kg/day, po administered 18 days measured every 3 days for 18 days; assay type: functional, organism-based
In short: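 NOD-SCID mice (5–6 weeks) implanted sc with 1 × 10⁸/mL MV4-11 cells (100 μL) in serum-free medium. Grouped at 300–500 mm³, six per group, then dosed orally once daily for 18 days. Vehicle was 12.5% castor oil, 12.5% ethanol, 75% water. Tumor volume = long × short²/2, measured every 3 d.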

[10] = target: Receptor tyrosine-protein kinase erbB-2 (Homo sapiens, UniProt P04626); assay: Inhibition of ERBB2 (unknown origin)
In short: (§3)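 Single selected panel of recombinant human protein kinases, screened in vitro. The value reported is the IC50 against each kinase.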

[11] = target: Receptor tyrosine-protein kinase erbB-4 (Homo sapiens, UniProt Q15303); assay: Inhibition of ERBB4 (unknown origin)
U-266 = assay: Cytotoxicity against human U266 cells assessed as growth inhibition after 72 hrs by MTT assay; conditions: U-266, 72 h
[12] = target: Dual specificity mitogen-activated protein kinase kinase 1 (Homo sapiens, UniProt Q02750); assay: Inhibition of MEK1 (unknown origin)
Sequence of Dual specificity mitogen-activated protein kinase kinase 1 (Q02750 whole entry): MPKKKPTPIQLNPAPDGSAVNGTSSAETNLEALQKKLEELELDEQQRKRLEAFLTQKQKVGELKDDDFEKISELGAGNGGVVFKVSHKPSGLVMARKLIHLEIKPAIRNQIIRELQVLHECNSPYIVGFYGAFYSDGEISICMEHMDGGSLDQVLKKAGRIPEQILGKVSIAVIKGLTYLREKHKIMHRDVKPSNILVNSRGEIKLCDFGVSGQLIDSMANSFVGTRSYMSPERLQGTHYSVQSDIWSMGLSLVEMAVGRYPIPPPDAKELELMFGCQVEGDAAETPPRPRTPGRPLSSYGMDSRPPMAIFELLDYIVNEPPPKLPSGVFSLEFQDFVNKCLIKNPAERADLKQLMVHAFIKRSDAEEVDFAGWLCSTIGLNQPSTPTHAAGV

[13] = target: Serine/threonine-protein kinase PAK 2 (Homo sapiens, UniProt Q13177); assay: Inhibition of PAK2 (unknown origin)
KARPAS-299 = assay: Cytotoxicity against human KARPAS299 cells assessed as growth inhibition after 72 hrs by MTT assay; conditions: KARPAS-299, 72 h
[14] = target: Cyclin-dependent kinase 2 (Homo sapiens, UniProt P24941); assay: Inhibition of CDK2 (unknown origin)
[15] = target: Megakaryocyte-associated tyrosine-protein kinase (Homo sapiens, UniProt P42679); assay: Inhibition of CTK (unknown origin)
[16] = target: Serine/threonine-protein kinase PAK 4 (Homo sapiens, UniProt O96013); assay: Inhibition of PAK4 (unknown origin); in short: as §3
Sequence of Serine/threonine-protein kinase PAK 4 (O96013 whole entry): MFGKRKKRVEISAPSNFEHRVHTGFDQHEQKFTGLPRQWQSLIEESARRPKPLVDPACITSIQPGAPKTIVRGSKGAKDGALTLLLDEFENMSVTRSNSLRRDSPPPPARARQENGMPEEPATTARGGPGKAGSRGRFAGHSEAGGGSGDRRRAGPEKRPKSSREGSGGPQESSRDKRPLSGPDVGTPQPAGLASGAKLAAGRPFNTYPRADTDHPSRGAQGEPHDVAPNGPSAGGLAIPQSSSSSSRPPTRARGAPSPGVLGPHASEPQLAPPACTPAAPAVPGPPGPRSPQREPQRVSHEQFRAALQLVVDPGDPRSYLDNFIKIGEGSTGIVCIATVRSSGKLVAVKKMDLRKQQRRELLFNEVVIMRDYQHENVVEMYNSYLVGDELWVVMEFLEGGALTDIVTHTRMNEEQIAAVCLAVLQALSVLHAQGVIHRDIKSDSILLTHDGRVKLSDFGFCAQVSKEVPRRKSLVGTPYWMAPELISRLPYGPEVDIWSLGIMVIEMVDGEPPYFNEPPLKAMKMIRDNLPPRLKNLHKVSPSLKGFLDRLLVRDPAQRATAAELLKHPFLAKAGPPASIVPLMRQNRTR

MV4-11 [17] = assay: Induction of apoptosis in human MV4-11 cells assessed as late apoptotic cells at 0.03 uM after 24 hrs by annexin V-FITC/propidium iodide staining-based FACS flow cytometric analysis (reference value: 4.28%); assay type: functional
[18] = Cytotoxicity against human SK cells assessed as growth inhibition after 72 hrs by MTT assay
MKN-45 = assay: Cytotoxicity against human MKN45 cells assessed as growth inhibition after 72 hrs by MTT assay; conditions: MKN-45, 72 h
U-937 = assay: Cytotoxicity against human U937 cells assessed as growth inhibition after 72 hrs by MTT assay; conditions: U-937, 72 h
Bel-7402 = assay: Cytotoxicity against human Bel7402 cells assessed as growth inhibition after 72 hrs by MTT assay; conditions: Bel-7402, 72 h
Mus musculus = assay: Inhibition of FLT3-ITD mutant in human MV4-11 cells xenografted in NOD-SCID mouse assessed as inhibition of STAT5 phosphorylation at 10 mg/kg/day, po after 3 days by immunostaining method relative to vehicle-treated control; assay type: functional, organism-based
In short: (§4)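 Mice (NOD-SCID) bearing sc MV4-11 tumors given 10 mg/kg/d by oral gavage. Tumors removed after 2–4 days and formalin-fixed. Sections immunostained for Ki67 (proliferation) or p-STAT5, or TUNEL-stained (apoptosis). Imaged by light microscopy and compared with vehicle group.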

Aurora kinase B = Aurora kinase B (Homo sapiens, UniProt Q96GD4); assay: Inhibition of aurora-B (unknown origin)
SK-OV-3 = assay: Cytotoxicity against human SKOV3 cells assessed as growth inhibition after 72 hrs by MTT assay; conditions: SK-OV-3, 72 h
MV4-11 [19] = assay: Antitumor activity against FLT3-ITD-positive human MV4-11 cells xenografted in NOD-SCID mouse assessed as tumor growth inhibition at 10 mg/kg/day, po after 3 days by Ki67 staining-based light microscopic analysis relative to vehicle-treated control; assay type: functional, organism-based; in short: as §4
Myotonin-protein kinase = Myotonin-protein kinase (Homo sapiens, UniProt Q09013); assay: Inhibition of DMPK (unknown origin)
Sequence of Myotonin-protein kinase (Q09013 whole entry): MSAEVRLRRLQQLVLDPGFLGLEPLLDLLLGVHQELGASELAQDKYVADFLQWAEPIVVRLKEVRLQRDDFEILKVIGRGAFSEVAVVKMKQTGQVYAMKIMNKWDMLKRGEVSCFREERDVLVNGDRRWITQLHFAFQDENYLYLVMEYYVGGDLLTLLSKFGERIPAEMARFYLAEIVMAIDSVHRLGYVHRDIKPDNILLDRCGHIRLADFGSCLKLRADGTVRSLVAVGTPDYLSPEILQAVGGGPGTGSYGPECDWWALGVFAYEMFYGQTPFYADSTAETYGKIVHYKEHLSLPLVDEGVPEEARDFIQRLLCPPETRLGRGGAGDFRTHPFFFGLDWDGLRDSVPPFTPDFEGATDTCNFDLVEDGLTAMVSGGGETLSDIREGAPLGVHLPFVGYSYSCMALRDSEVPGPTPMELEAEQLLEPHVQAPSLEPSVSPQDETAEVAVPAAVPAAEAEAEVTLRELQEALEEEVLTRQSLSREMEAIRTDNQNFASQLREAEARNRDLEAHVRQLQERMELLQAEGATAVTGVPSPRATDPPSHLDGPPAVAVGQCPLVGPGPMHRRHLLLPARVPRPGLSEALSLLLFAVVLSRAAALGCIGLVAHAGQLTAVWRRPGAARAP

Raji = assay: Cytotoxicity against human Raji cells assessed as growth inhibition after 72 hrs by MTT assay
[20] = target: Platelet-derived growth factor receptor beta (Homo sapiens, UniProt P09619); assay: Inhibition of PDGFRbeta (unknown origin); in short: as §3
Sequence of Platelet-derived growth factor receptor beta (P09619 whole entry): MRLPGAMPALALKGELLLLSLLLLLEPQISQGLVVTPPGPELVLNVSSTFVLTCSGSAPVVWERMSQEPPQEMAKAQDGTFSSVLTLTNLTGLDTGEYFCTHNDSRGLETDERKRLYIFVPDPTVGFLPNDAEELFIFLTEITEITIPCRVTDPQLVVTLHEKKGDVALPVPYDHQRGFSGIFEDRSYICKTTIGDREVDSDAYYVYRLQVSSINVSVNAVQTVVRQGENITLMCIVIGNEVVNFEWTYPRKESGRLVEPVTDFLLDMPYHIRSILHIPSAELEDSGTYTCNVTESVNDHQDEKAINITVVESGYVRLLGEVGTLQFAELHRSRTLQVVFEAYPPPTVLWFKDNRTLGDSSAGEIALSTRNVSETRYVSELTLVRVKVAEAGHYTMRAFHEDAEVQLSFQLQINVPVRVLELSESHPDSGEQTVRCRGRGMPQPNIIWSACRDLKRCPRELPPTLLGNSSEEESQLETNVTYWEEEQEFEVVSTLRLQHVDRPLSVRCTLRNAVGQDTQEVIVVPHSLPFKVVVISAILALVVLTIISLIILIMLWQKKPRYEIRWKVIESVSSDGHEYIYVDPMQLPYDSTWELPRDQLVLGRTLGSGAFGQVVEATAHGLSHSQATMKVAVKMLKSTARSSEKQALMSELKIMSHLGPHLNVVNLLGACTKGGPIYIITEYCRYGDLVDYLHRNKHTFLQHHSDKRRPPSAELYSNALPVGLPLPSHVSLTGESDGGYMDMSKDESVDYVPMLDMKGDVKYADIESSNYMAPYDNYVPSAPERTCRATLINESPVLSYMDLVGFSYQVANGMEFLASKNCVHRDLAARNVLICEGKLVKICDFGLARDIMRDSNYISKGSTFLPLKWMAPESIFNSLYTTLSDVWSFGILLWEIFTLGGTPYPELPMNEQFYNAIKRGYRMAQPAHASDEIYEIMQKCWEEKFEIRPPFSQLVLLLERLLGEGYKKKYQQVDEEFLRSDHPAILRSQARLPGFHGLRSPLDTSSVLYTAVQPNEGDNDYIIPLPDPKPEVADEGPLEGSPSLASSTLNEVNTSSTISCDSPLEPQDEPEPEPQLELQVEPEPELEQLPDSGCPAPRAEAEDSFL

[21] = target: Serine/threonine-protein kinase/endoribonuclease IRE1 (Homo sapiens, UniProt O75460); assay: Inhibition of ERN1 (unknown origin)
[22] = target: Serine/threonine-protein kinase Chk1 (Homo sapiens, UniProt O14757); assay: Inhibition of CHEK1 (unknown origin)
Sequence of Serine/threonine-protein kinase Chk1 (O14757 whole entry): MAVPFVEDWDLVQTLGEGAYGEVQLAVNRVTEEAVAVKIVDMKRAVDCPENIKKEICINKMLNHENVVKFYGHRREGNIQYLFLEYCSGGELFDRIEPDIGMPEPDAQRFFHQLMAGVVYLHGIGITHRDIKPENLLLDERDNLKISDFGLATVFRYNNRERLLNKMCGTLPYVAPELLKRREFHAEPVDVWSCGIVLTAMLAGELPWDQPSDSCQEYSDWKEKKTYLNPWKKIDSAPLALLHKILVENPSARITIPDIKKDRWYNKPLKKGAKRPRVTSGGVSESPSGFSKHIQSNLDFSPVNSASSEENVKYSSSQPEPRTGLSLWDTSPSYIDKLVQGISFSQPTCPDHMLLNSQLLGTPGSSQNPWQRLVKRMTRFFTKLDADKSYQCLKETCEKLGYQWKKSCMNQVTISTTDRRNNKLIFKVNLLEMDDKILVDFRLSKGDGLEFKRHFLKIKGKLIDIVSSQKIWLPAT

What does the source list for O=C(Nc1ccc(Oc2ncnc3[nH]ncc23)cc1)Nc1ccc(Cl)c(C(F)(F)F)c1?
IC50 (MDA-MB-468): 6.68 µM; bioavailability [1]: 66.7%; IC50 (LoVo): > 10 µM; IC50 [2]: 0.223 µM; inhibition [3]: Dose-dependent effect; IC50 [4]: 2.5 µM; Activity (MV4-11 [5]): Active; IC50 [6]: > 10 µM; IC50 (DU-145): > 10 µM; inhibition [7]: Active; IC50 [8]: > 10 µM; IC50 (K562): > 10 µM; TGI (MV4-11 [9]): Active; IC50 [10]: > 10 µM; IC50 [11]: > 10 µM; IC50 (U-266): > 10 µM; IC50 [12]: > 10 µM; IC50 [13]: > 10 µM; IC50 (KARPAS-299): > 10 µM; IC50 [14]: > 10 µM; IC50 [15]: > 10 µM; IC50 [16]: > 10 µM; Activity (MV4-11 [17]): 17.8%; IC50 [18]: > 10 µM; IC50 (MKN-45): 8.23 µM; IC50 (U-937): > 10 µM; IC50 (Bel-7402): > 10 µM; inhibition (Mus musculus): Active; IC50 (Aurora kinase B): > 10 µM; IC50 (SK-OV-3): > 10 µM; TGI (MV4-11 [19]): Active; IC50 (Myotonin-protein kinase): > 10 µM; IC50 (Raji): > 10 µM; IC50 [20]: 0.408 µM; IC50 [21]: > 10 µM; IC50 [22]: > 10 µM
